Data published in ChEMBL document CHEMBL1123833, “Novel inhibitors of rat lens aldose reductase: N-[[(substituted amino)phenyl]sulfonyl]glycines” (J Med Chem, 1987).
pIC50: −log10 of the molar value.

Columns and labels:
[1] = target: Aldo-keto reductase family 1 member B1 (Rattus norvegicus, UniProt P07943); test: Inhibition of rat aldose reductase enzyme.
Summary of the method: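 Rat lens supernatant (homogenized in water, spun at 0–5 °C, diluted to a control rate of 0.010 ± 0.002 A/min). Assayed in 0.1 M phosphate pH 6.2, 0.104 mM NADPH, 10 mM DL-glyceraldehyde, following A340 decrease for 3.0 min. Four inhibitor concentrations, three determinations each. IC50 from least-squares fit of the log dose-response curve.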

[2] = target: Aldo-keto reductase family 1 member B1 (Rattus norvegicus) (UniProt P07943); test: Inhibition of rat aldose reductase activity at 100 uM.
Summary of the method: (§1)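 Crude rat lens enzyme: 50 lenses homogenized in distilled water and spun at 10000 rpm for 10 min at 0–5 °C. Supernatant diluted so the control rate was 0.010 ± 0.002 A/min. Reaction in 0.1 M phosphate pH 6.2 with 0.104 mM NADPH, started with 10 mM DL-glyceraldehyde. NADPH loss read at 340 nm for 3.0 min against a glyceraldehyde-free blank. Inhibitor tested at 100 μM; % inhibition vs substrate-only control, reported with SEM.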

[3] = target: Aldo-keto reductase family 1 member B1 (Rattus norvegicus) (UniProt P07943); test: Compound was tested for percent inhibition of aldose reductase inhibitory activity using rat lens assay at concentration of 100 uM; summary of the method: as §1

Nc1ccc(S(=O)(=O)NCC(=O)O)cc1
pIC50 [1]: 4.80 | inhibition [2]: 76%

CC(=O)Nc1ccc(S(=O)(=O)NCC(=O)O)cc1
pIC50 [1]: 5.37 | inhibition [2]: 88%

O=C(O)CNS(=O)(=O)c1cccc(NC(=O)c2ccccc2)c1
pIC50 [1]: 5.15 | inhibition [2]: 79%

O=C(O)CNS(=O)(=O)c1ccc(N/C(S)=N/c2ccccc2)cc1
pIC50 [1]: 5.07 | inhibition [2]: 65%

Nc1ccccc1S(=O)(=O)NCC(=O)O
pIC50 [1]: 4.42 | inhibition [2]: 74%

O=C(O)CNS(=O)(=O)c1ccc(NCc2ccccc2)cc1
pIC50 [1]: 5.15 | inhibition [2]: 71%

O=C(O)CNS(=O)(=O)c1ccc(NC(=O)c2ccccc2)cc1
pIC50 [1]: 6.39 | inhibition [2]: 81%

O=C(O)CNS(=O)(=O)c1ccc(NC(=O)COCc2ccccc2)cc1
pIC50 [1]: 5.46 | inhibition [2]: 79%

O=C(O)CNS(=O)(=O)c1ccc(NC(=O)Nc2ccccc2)cc1
pIC50 [1]: 5.56 | inhibition [2]: 83%

O=C(O)CNS(=O)(=O)c1ccccc1NC(=O)c1ccccc1
pIC50 [1]: 4.11 | inhibition [2]: 52%

CN(C)c1ccc(S(=O)(=O)NCC(=O)O)cc1
pIC50 [1]: 4.96 | inhibition [2]: 80%

O=C(O)CNS(=O)(=O)c1ccc(NC(=O)CCc2ccccc2)cc1
pIC50 [1]: 4.94 | inhibition [2]: 86%

O=C(O)CNS(=O)(=O)c1ccc(NC(=O)OCc2ccccc2)cc1
pIC50 [1]: 5.22 | inhibition [2]: 82%

O=C(O)CNS(=O)(=O)c1ccc(NC(=O)COc2ccccc2)cc1
pIC50 [1]: 5.58 | inhibition [2]: 87%

O=C(O)CNS(=O)(=O)c1ccc(NC(=O)Cc2ccccc2)cc1
pIC50 [1]: 5.66 | inhibition [3]: 100%

O=C(O)CNS(=O)(=O)c1ccc(NC(=O)/C=C/c2ccccc2)cc1
pIC50 [1]: 6.16 | inhibition [2]: 72%

Nc1cccc(S(=O)(=O)NCC(=O)O)c1
pIC50 [1]: 4.54 | inhibition [2]: 73%
